Here are results for seven compounds from ChEMBL document CHEMBL2176998, “Regulation of the Escherichia coli AtoSC two component system by synthetic biologically active 5;7;8-trimethyl-1;4-benzoxazine analogues” (Bioorg Med Chem, 2011).

Active and inactive are the calls of the source. The calls are words filed in the database; no cut-off is given here.

The subject of experiment [1] is Escherichia coli. Description: Induction of atoC transcription in Escherichia coli K-12 BW25113 at 1 mM by beta-galactosidase reporter assay. Format: functional, organism-based. In outline:
(§1)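 BW25113 carrying pCPG6 (atoC-lacZ) grown at 37 °C with vigorous shaking in supplemented M9 minimal medium with ampicillin 100 µg/mL. Overnight cultures were diluted 1:15 into medium containing compound at 1 mM, or at 0, 0.25, 0.5, 1.0, 2.5 and 5 mM. Cells were grown to OD600 0.4–0.7, then harvested, washed twice in M9, and assayed for β-galactosidase. The pMLB1034 vector strain served as negative control. Two independent experiments, two clones each.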

The nature of experiment [2]: Induction of purified His6-tagged cytosolic AtoS autophosphorylation preincubated at 1 mM for 15 mins before […] addition after 30 mins by autoradiography. In outline: (§2)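 Purified His6-tagged cytoAtoS (7 µM) was preincubated 15 min at room temperature with compound at 1 mM final in 50 mM Tris-HCl pH 7.6, 10 mM MgCl2, 100 mM KCl, 1 mM DTT, 10 mM NaF. Reactions were stopped with SDS loading buffer, resolved on 12% SDS–PAGE and autoradiographed.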

For experiment [3], the system named is Escherichia coli. Description: Induction of atoDAEB transcription in Escherichia coli K-12 BW25113 at 1 mM by beta-galactosidase reporter assay. Format: functional, organism-based. Put shortly: (§3)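 BW25113 carrying pCPG5 (atoA-lacZ, atoDAEB promoter) grown at 37 °C in supplemented M9 minimal medium with 1 mM compound. Overnight cultures were diluted 1:15 and grown to OD600 0.4–0.7. Cells were washed twice in M9, then β-galactosidase activity was read. Plasmid pMLB1034 served as negative control.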

For experiment [4], the system named is Escherichia coli. Description: Increase in AtoC protein level in Escherichia coli K-12 BW25113 grown to OD600 0.5 to 0.6 at 1 to 2.5 mM by immunoblot method. Format: functional, organism-based. Put shortly: (§4)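 BW25113 carrying pUC-Az (atoS, atoC) grown in supplemented M9 with compound at 1.0 or 2.5 mM, added at the start of growth. Cultures were harvested at OD600 0.5–0.6. Whole-cell extracts in SDS loading buffer (15 µL) were boiled and run on SDS–PAGE, then immunoblotted with affinity-purified rabbit polyclonal anti-AtoC or anti-AtoS. BW28878, lacking AtoS/AtoC, was the negative control.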

Experiment [5] relates to Escherichia coli. The experiment in a line: Effect on AtoS protein level in Escherichia coli K-12 BW25113 grown to OD600 0.5 to 0.6 at 1 mM by immunoblot method. Format: functional, organism-based. Put shortly: as §4
Experiment [6] concerns Nucleic Acid. The experiment in a line: Effect on atoS promoter activity in Escherichia coli K-12 BW25113 at 1 to 2.5 mM by beta-galactosidase reporter assay. Format: nucleic-acid assay. Put shortly:
(§5)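 BW25113 carrying pCPG4 (atoS-lacZ) or pCPG5 (atoA-lacZ), in supplemented M9 at 37 °C. Overnight cultures were diluted 1:15 into medium with compound at 1.0 or 2.5 mM and grown to OD600 0.4–0.7. Cells were harvested, washed twice in M9 and assayed for β-galactosidase. The pMLB1034 strain served as negative control.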

The subject of experiment [7] is Escherichia coli. Description: Repression of atoDAEB transcription in Escherichia coli K-12 BW25113 at 1 mM by beta-galactosidase reporter assay. Format: functional, organism-based. In outline: as §3
Experiment [8] relates to Nucleic Acid. The experiment in a line: Activation of atoDAEB promoter activity in Escherichia coli K-12 BW25113 harboring plasmid containing atoA-lacz by beta-galactosidase reporter assay in presence of 2.5 mM acetoacetate.
Experiment [9] relates to Nucleic Acid. The experiment in a line: Activation of atoDAEB promoter activity in Escherichia coli K-12 BW25113 harboring plasmid containing atoA-lacz at 0.1 to 2.5 mM by beta-galactosidase reporter assay in presence of 2.5 mM acetoacetate. Format: nucleic-acid assay. Put shortly:
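BW25113/pCPG5 (atoA-lacZ) grown in modified M9 mineral medium with no acetoacetate or with 2.5 or 10 mM acetoacetate. Compound was added at 0.1, 0.5, 1.0 or 2.5 mM after 1:15 dilution of overnight cultures. Cells were grown to OD600 0.4–0.7, washed twice in M9 and assayed for β-galactosidase.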

Experiment [10] concerns Escherichia coli. Description: Effect on HSP60 protein level in Escherichia coli K-12 BW25113 harboring plasmid containing atoC-lacZ at 0.25 to 5 mM by Western blot method. Format: functional, organism-based.
The nature of experiment [11]: Induction of purified His6-tagged cytosolic AtoS kinase activity preincubated at 1 mM for 15 mins before […] addition after 30 mins by autoradiography. In outline:
as §2

The subject of experiment [12] is Escherichia coli. Description: Reduction in AtoC protein level in Escherichia coli K-12 BW25113 harboring pUC-Az plasmid at 5 mM by immunoblot method.
Experiment [13] relates to Escherichia coli. The experiment in a line: Reduction in AtoS protein level in Escherichia coli K-12 BW25113 at 1 to 5 mM by immunoblot method. Format: functional, organism-based. Put shortly:
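BW25113/pUC-Az grown in supplemented M9 with various compound concentrations. Half of each dose was added at OD600 0.2 and half at 0.4, and growth continued to OD600 0.9. Total extracts (15 µL) were run on 10% SDS–PAGE and immunostained with anti-AtoC (1:500) or anti-AtoS (1:1000). BW28878 was the negative control.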

Experiment [14] concerns Escherichia coli. The experiment in a line: Induction of atoC transcription in Escherichia coli K-12 BW25113 by beta-galactosidase reporter assay. Format: functional, organism-based. In outline: as §1
The subject of experiment [15] is Escherichia coli. The experiment in a line: Increase in DnaK protein level in Escherichia coli K-12 BW25113 by Western blot method. Format: functional, organism-based.
Experiment [16] in a line: Stimulation of recombinant purified His6-tagged cytosolic AtoS oligomers assessed as reduction in dimeric form at 1 mM using glutaraldehyde by SDS-PAGE analysis. In outline:
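It was then cross-linked 30 min at 25 °C with 0.1% glutaraldehyde. The reaction was stopped with 2× SDS loading buffer and boiling, run on 8.5% SDS–PAGE and immunoblotted with anti-His (1:500).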

Experiment [17] deals with Nucleic Acid. The experiment in a line: Activation of atoC promoter in Escherichia coli K-12 BW25113 by beta-galactosidase reporter assay. Format: nucleic-acid assay. Put shortly:
as §1

Experiment [18] deals with Escherichia coli. Description: Reduction in AtoS protein level in Escherichia coli K-12 BW25113 grown to OD600 0.5 to 0.6 at 2.5 mM by immunoblot method. Format: functional, organism-based. Put shortly: as §4
The subject of experiment [19] is Nucleic Acid. Description: Effect on atoDAEB promoter activity in Escherichia coli K-12 BW25113 at 1 to 2.5 mM by beta-galactosidase reporter assay. Format: nucleic-acid assay. Put shortly: as §5
Experiment [20] concerns Escherichia coli. Description: Repression of atoC transcription in Escherichia coli K-12 BW25113 at 1 mM by beta-galactosidase reporter assay. Format: functional, organism-based. In outline: as §1

`COc1ccc(C2CNc3c(C)cc(C)c(C)c3O2)cc1` (stereo unspecified): the outcome with Escherichia coli [1] and in the experiment with Escherichia coli [3] was Active. Besides, the result in [2] was inactive.
With `Cc1cc(C)c2c(c1C)OCCN2`, the result (in the experiment on Escherichia coli [4]; in the experiment with Escherichia coli [1]; in the experiment with Escherichia coli [7]; in the experiment on Nucleic Acid [8]; in the experiment with Nucleic Acid [9]; in [11]) was Active. Moreover, the outcome (in the experiment with Escherichia coli [12]; in the experiment with Escherichia coli [13]; in [16]; in experiment [2]; with Escherichia coli [18]) was Active. The outcome with Escherichia coli [5], in the experiment on Nucleic Acid [6], in the experiment on Escherichia coli [10] and in the experiment on Nucleic Acid [19] was inactive. Further, the Activity entry with Escherichia coli [14], in the experiment with Escherichia coli [15] and in the experiment on Nucleic Acid [17] was “Dose-dependent effect” throughout.
Turning to `COc1ccc(-c2c(C)c(C)c3c(c2C)NCCO3)cc1`, the outcome in the experiment with Escherichia coli [1] was Active. Besides, in the experiment on Escherichia coli [3], the outcome was inactive.
For `Cc1c(C)c2c(c(C)c1Cl)NCC(c1ccccc1)O2` (stereo unspecified), the result in the experiment on Escherichia coli [1] and with Escherichia coli [3] was Active. The result in experiment [2] was inactive.
As for `COc1ccc(C2COc3c(C)c(C)cc(C)c3N2)cc1` (stereo unspecified), the result in the experiment on Escherichia coli [20] and in the experiment with Escherichia coli [3] was Active. Also, the outcome in experiment [2] was inactive.
Regarding `Cc1c(C)c2c(c(C)c1Br)NCCO2`, the outcome (in the experiment with Escherichia coli [1]; in experiment [2]; in the experiment with Escherichia coli [3]) was inactive. Moreover, the result in the experiment with Escherichia coli [7] was Active.
`Cc1c(C)c2c(c(C)c1Cl)NCCO2`: the outcome in the experiment with Escherichia coli [7] and with Escherichia coli [20] was Active. Further, the result in experiment [2] was inactive.
